The results in this text go back to ChEMBL document CHEMBL1129289, “Dibenzoxepinone hydroxylamines and hydroxamic acids: dual inhibitors of cyclooxygenase and 5-lipoxygenase with potent topical antiinflammatory activity” (J Med Chem, 1996).

Holding throughout (type): functional
Assay [1] relates to Mus musculus. The assay can be described thus: Change in arachidonic acid induced oedema in mouse ear. An outline of the steps:
(§1)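 Male CFW Swiss Webster mice, n=6. Compound or vehicle (3:7 propylene glycol:ethanol) applied topically to the right ear, 10 µL each to outer and inner surface. After 30 min, arachidonic acid 4 mg/20 µL on the right ear and vehicle on the left.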

The test system of assay [2] is Mus musculus. In words: Inhibition of arachidonic acid oedema in mouse ear. An outline of the steps:
as §1

For assay [3], the target named is T1, Polyunsaturated fatty acid 5-lipoxygenase (Rattus norvegicus, UniProt P12527).
T1 sequence (P12527 whole entry): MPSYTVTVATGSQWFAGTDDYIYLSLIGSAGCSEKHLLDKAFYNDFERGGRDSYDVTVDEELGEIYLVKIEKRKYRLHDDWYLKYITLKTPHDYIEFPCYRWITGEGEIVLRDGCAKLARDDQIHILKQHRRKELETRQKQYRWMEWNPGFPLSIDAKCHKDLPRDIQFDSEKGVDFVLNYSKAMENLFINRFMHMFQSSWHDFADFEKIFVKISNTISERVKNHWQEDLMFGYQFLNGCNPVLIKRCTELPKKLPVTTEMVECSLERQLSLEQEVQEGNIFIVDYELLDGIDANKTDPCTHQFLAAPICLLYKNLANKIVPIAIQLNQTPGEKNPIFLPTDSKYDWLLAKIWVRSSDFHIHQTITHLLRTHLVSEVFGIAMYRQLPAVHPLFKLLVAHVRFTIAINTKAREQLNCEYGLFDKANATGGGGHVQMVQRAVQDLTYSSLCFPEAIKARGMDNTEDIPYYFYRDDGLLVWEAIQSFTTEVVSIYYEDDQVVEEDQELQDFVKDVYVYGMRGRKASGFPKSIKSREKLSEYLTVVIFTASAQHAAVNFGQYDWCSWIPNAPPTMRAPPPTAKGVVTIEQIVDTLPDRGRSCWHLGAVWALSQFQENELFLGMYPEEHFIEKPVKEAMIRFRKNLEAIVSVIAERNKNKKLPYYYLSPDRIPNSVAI
In words: (§2) Inhibition of 5-lipoxygenase by measuring 5-HETE levels in RBL-1 cell-free supernatant. An outline of the steps:
(§3)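 Cell-free rat basophilic leukemia (RBL-1) supernatant, 150 µg protein per tube, in duplicate. Buffer: 35 mM NaH₂PO₄ pH 7.0, 5 µM ATP, 50 µM CaCl₂, 10 µM arachidonic acid. Compounds from DMSO stocks. Run at 37 °C for 10 min and stopped with citric acid. 5-HETE measured by radioimmunoassay against a standard curve. Percent change from control; some values given at 50 µM.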

For assay [4], the target named is T2, Polyunsaturated fatty acid 5-lipoxygenase (Rattus norvegicus) (UniProt P12527).
T2 sequence (whole entry): T1 sequence (P12527 whole entry)
The description is as §2. The settings on record: concentration not given here. An outline of the steps: as §3

Regarding `CN(O)C(=O)CCc1ccc2c(c1)C(=O)c1ccccc1CO2`, the Change in the assay with Mus musculus [1] is listed as -66%. Besides, the ED50 in the assay with Mus musculus [2] stood at 0.69 mg ear-1. In assay [3], this compound registered an IC50 of 10 nM.

In the case of `CC(=O)N(O)CCc1ccc2c(c1)C(=O)c1ccccc1CO2`, the Change with Mus musculus [1] was -61%. This compound returned an IC50 in assay [3] of 190 nM.

`O=C(Cc1ccc2c(c1)C(=O)c1ccccc1CO2)NO`: the Change in the assay on Mus musculus [1] is -19%. This compound came in with an IC50 in assay [3] of 9000 nM.

For `CN(O)CCc1ccc2c(c1)C(=O)c1ccccc1CO2`, the Change in the assay on Mus musculus [1] is on record as -46%.

Consider `CC(C(=O)N(C)O)c1ccc2c(c1)C(=O)c1ccccc1CO2` (configuration not stated), for which the Change in the assay on Mus musculus [1] was -44%. This compound came in with an IC50 in assay [3] of 1300 nM.

In the case of `CCN(O)C(=O)Cc1ccc2c(c1)C(=O)c1ccccc1CO2`, in the assay with Mus musculus [1], the Change was -52%. Also, it took 580 nM to reach half-maximal inhibition in assay [3] (IC50).

In the assay on Mus musculus [2], `O=C(O)Cc1ccc2c(c1)C(=O)c1ccccc1CO2` [ISOXEPAC] displayed an ED50 of 55 mg ear-1. This compound yielded an inhibition in assay [4] of 1.5%.

Take `CON(C)C(=O)CCc1ccc2c(c1)C(=O)c1ccccc1CO2`: the Change with Mus musculus [1] was -41%. Moreover, in assay [3], the IC50 is greater than 50000 nM.

In turn, `CC(Cc1ccc(O)c(O)c1)C(C)Cc1ccc(O)c(O)c1` (configuration not stated) [NORDIHYDROGUAIARETIC ACID] showed an ED50 with Mus musculus [2] of 3.1 mg ear-1.

`CC(C)N(O)C(=O)CCc1ccc2c(c1)C(=O)c1ccccc1CO2`: the Change with Mus musculus [1] was -63%. In assay [3], this compound had an IC50 of 580 nM.

For `CC(C)N(O)CCc1ccc2c(c1)C(=O)c1ccccc1CO2`, the Change with Mus musculus [1] is recorded as -47%. This compound also returned an IC50 in assay [3] of 130 nM.

In the case of `CCN(O)C(=O)CCc1ccc2c(c1)C(=O)c1ccccc1CO2`, the Change in the assay with Mus musculus [1] is -55%. The compound also registered an IC50 in assay [3] of 150 nM.

For `CCN(O)CCc1ccc2c(c1)C(=O)c1ccccc1CO2`, the Change in the assay with Mus musculus [1] is given as -50%. In addition, the IC50 in assay [3] came to 480 nM.

Take `O=C1c2ccccc2COc2ccc(CCC(=O)N(O)C3CCCCC3)cc21`: the Change with Mus musculus [1] was -14%. The IC50 in assay [3] came to 2000 nM.

For the compound `CC(C)Cc1ccc(C(C)C(=O)O)cc1` (configuration not stated) [IBUPROFEN], in the assay on Mus musculus [2], the Change is listed as -11%.

Consider `O=C1c2ccccc2COc2ccc(CC(=O)N(O)C3CCCCC3)cc21`, for which, in the assay with Mus musculus [1], the Change was -29%. This compound returned an IC50 in assay [3] of 670 nM.

For `CN(O)C(=O)CCc1ccc2c(c1)Cc1ccccc1CO2`, the Change with Mus musculus [1] is reported as -67%. Further, the ED50 with Mus musculus [2] amounted to 0.7 mg ear-1. The compound further returned an IC50 in assay [3] of 20 nM.

Consider `CCN(O)C(=O)C(C)c1ccc2c(c1)C(=O)c1ccccc1CO2` (configuration not stated), for which, in the assay with Mus musculus [1], the Change is reported as -38%. Moreover, the inhibition in assay [4] is 94%.

`CN(O)C(=O)Cc1ccc2c(c1)C(=O)c1ccccc1CO2`: the Change in the assay on Mus musculus [1] is listed as -63%. The compound further had an IC50 in assay [3] of 1190 nM.

Turning to `CCN(O)CCc1ccc2c(c1)Cc1ccccc1CO2`, in the assay with Mus musculus [1], the Change is reported as -50%. The midpoint of inhibition in assay [3], the IC50, lay at 320 nM.

In the case of `CC(=O)N(O)Cc1ccc2c(c1)C(=O)c1ccccc1CO2`, the Change with Mus musculus [1] was -47%. Further, the IC50 in assay [3] was found to be 210 nM.

As to `CCN(O)CCc1ccc2c(c1)C(O)c1ccccc1CO2` (configuration not stated), the Change in the assay on Mus musculus [1] is listed as -47%. In assay [3], inhibition was half-maximal at 450 nM (IC50).

For the compound `O=C(CCCCCCCCc1ccccc1)NO`, the ED50 in the assay on Mus musculus [2] is recorded as 2.56 mg ear-1. The compound also showed an IC50 in assay [3] of 480 nM.

For `CN(O)CCCc1ccc2c(c1)C(=O)c1ccccc1CO2`, the Change in the assay with Mus musculus [1] is -53%. The compound further gave an IC50 in assay [3] of 620 nM.

In the case of `CN(O)C(=O)C(C)(C)Cc1ccc2c(c1)C(=O)c1ccccc1CO2`, in the assay on Mus musculus [1], the Change was 29%. The same compound returned an IC50 in assay [3] of 660 nM.

`COc1ccc2c(c1)c(CC(=O)O)c(C)n2C(=O)c1ccc(Cl)cc1` [INDOMETHACIN]: the ED50 in the assay with Mus musculus [2] came out at 1.63 mg ear-1.

For `CC(C)N(O)C(=O)Cc1ccc2c(c1)C(=O)c1ccccc1CO2`, the Change in the assay with Mus musculus [1] is -52%. Besides, the midpoint of inhibition in assay [3], the IC50, lay at 1230 nM.

Usually IC50 stands for the concentration needed to halve the response being measured. Broadly, the inhibition is the relative decrease from the control value, in per cent. Read a high inhibition as strong suppression.
